High-throughput results (PubChem)
Rows were chosen to be rich in hits. Some 12% of all compounds tested hit in one or more screens of this group.
Arbovirus inh: arbovirus infection inhibition. arbovirus infection cell-based antiviral screen. inhibition, % at 10 µM. 0.37% of 200,000 active; in the data active = inhibition above about 30%
PKD1 kinase inh: blocks activity of human protein kinase D1. inhibition, % (concentration not given with the values). 0.056% of 200,000 active. PKD1 kinase fluorescence polarization assay
Target sequence (Q15139 whole entry, looked up): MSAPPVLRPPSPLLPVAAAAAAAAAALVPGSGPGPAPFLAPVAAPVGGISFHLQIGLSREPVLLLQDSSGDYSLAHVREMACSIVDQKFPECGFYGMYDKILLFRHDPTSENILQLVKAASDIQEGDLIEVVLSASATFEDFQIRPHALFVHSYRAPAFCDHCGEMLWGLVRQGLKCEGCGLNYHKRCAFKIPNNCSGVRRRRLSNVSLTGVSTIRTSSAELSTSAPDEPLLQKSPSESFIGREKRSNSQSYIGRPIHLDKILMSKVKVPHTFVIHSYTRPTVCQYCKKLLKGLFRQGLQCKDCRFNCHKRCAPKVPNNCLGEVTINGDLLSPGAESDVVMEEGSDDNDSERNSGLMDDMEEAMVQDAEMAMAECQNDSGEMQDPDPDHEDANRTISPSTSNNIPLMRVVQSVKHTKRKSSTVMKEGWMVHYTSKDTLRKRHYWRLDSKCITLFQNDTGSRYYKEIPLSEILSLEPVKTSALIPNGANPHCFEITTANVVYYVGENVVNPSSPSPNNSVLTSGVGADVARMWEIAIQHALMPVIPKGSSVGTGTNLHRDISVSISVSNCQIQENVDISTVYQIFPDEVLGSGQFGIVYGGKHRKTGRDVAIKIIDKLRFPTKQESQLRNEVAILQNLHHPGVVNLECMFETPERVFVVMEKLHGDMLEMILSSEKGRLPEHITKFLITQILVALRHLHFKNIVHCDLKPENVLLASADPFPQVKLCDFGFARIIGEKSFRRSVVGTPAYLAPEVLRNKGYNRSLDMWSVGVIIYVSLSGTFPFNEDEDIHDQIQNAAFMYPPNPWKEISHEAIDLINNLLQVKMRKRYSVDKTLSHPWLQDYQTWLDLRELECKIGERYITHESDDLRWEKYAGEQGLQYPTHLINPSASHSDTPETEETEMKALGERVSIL
CHOP inh: inhibitors of CHOP induction in ER stress response. AID 2732. CHO-K1 CHOP-promoter luciferase, tunicamycin-induced, 15-18 h. inhibition, % at 10 µM. 3.8% of 220,000 active;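 active = compounds that reduced the stress-induced luciferase reporter signal by more than about 70% of percent inhibition, limit read from the data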;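 also: 0% = tunicamycin plus vehicle and 100% = wells without tunicamycin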
Wee1 degr inh: blocks degradation of human Wee1 kinase; P30291; HeLa Luc-Wee1K328M stability, luciferase luminescence; 100% = proteasome inhibitor MG132 effect; reporter increase, % at 5 µM; 1.2% of 220,000 active;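 active = activation above the mean of all tested compounds plus 3 SD, set per screening run, cut at about 8.8% in these data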;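 also: cells exposed to compound for 20 h before luminescence read; 0% = DMSO alone and 100% = MG132 at 30 µM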
Lmaj promast: inhibitors of Leishmania major promastigote growth; Leishmania major promastigotes, resazurin fluorescence viability; inhibition, % at 10 µM; 9% of 200,000 active; AID 1063;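 also: promastigotes grown with compound for 44 hours at 28 °C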
Rad51 HR inh: Rad51 (human) homologous recombination inhibition | Q06609 | hRad51 DNA strand exchange, fluorescence dequenching | inhibition, % at 10 µM | 0.085% of 200,000 active | AID 1385;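 active = inhibition above 40% at the single screening dose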;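 also: 0% = DMSO control wells and 100% = blanks with heterologous ssDNA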
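Test system: preformed human Rad51 ssDNA filaments. Compound dosing: single dose, 10 µM final compound. Incubation: filaments 15 min 37 °C, then compound 30 min. Technique: FRET fluorescence dequenching, excitation 485 nm, emission 520 nm. Read-out basis: percent inhibition from fluorescence, normalised to plate control and blank means. Benchmarks: plate controls and plate blanks.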
* hit, by the source's call. Rule as the data show it, unless noted: active = inhibition above about 50%; inactive = the rest.

CS(=O)(=O)NCc1nnc(SCc2ccc(C(F)(F)F)cc2)o1 was read as CHOP inh -9.2 and Wee1 degr inh -2.8.
`O=C1N/C(=C/c2ccc(N3CCCC3)cc2)C(=O)N1c1ccccc1` gave Arbovirus inh -18.2, PKD1 kinase inh -19.9, CHOP inh 9.9, Wee1 degr inh -0.9, Lmaj promast 69.2* and Rad51 HR inh -6.3.
Cc1cc(C)n(-c2nc3c(c(=O)[nH]c(=O)n3C)n2CC(O)COc2ccc(Cl)cc2Cl)n1 (stereo unspecified) was read as Arbovirus inh -17.0, PKD1 kinase inh -3.2, CHOP inh 10.2, Wee1 degr inh -1.3, Lmaj promast -1.0 and Rad51 HR inh 0.1.
CCC(CO)NC(=O)c1ccccc1C(F)(F)F (stereo unspecified) was read as CHOP inh -7.1, Wee1 degr inh 2.0 and Rad51 HR inh -25.9.
For CCCn1nc(C(=O)Oc2ccc3c(C)cc(=O)oc3c2)c2ccccc2c1=O the results were Arbovirus inh 3.5, PKD1 kinase inh 12.0, CHOP inh 26.9, Wee1 degr inh 1.3, Lmaj promast -4.4 and Rad51 HR inh 2.1.
Screening Cc1cccc2cc(CN(Cc3cccnc3)C(=O)c3ccccc3F)c(Cl)nc12 returned Arbovirus inh 8.4, PKD1 kinase inh -2.5, CHOP inh 21.1, Wee1 degr inh 0.0, Lmaj promast 97.1* and Rad51 HR inh 4.0.
O=C(c1cnc2n(c1=O)CCS2)N1CCN(C(c2ccccc2)c2ccc(Cl)cc2)CC1 (stereo unspecified) was read as Arbovirus inh 1.4, PKD1 kinase inh -15.1, CHOP inh 7.3, Wee1 degr inh -1.0, Lmaj promast 57.7* and Rad51 HR inh 4.0.
Screening O=S(=O)(Nc1ccc(-n2cccc2)cc1)c1ccc(Cl)c(Cl)c1 returned CHOP inh -11.1, Wee1 degr inh -0.4 and Rad51 HR inh 4.2.
CNCc1ccccc1OCc1ccc(F)cc1 was read as Arbovirus inh -1.0, PKD1 kinase inh -4.0, CHOP inh 28.4, Wee1 degr inh 4.3, Lmaj promast 4.7 and Rad51 HR inh -3.0.
Screening CCOc1ccc(CNC(=O)CCc2cn(Cc3ccccc3)c3ccccc23)cc1 returned Arbovirus inh -11.2, PKD1 kinase inh 1.9, CHOP inh 12.1, Wee1 degr inh -2.0 and Lmaj promast 1.3.
For O=C(Nc1ccc(S(=O)(=O)Nc2ccc(F)cc2)cc1)c1ccc(CN2CCOCC2)cc1 the results were Arbovirus inh 1.2, PKD1 kinase inh 6.0, CHOP inh 3.2, Wee1 degr inh 0.3, Lmaj promast 98.5* and Rad51 HR inh -3.3.
CCn1c(C)nc2cc(C(=O)NNC(=S)Nc3ccc(C)cc3)ccc21 was read as CHOP inh -10.8, Wee1 degr inh 0.2 and Rad51 HR inh -1.4.
`CCOC(=O)c1cc(COc2cc(Cl)cc(Cl)c2)on1` gave CHOP inh 1.9, Wee1 degr inh -0.4 and Rad51 HR inh 18.9.
`CCCCC(CC)C1OCC(CN2CCCCC2)O1` (stereo unspecified) gave CHOP inh -12.6, Wee1 degr inh -0.6 and Rad51 HR inh 10.2.
For O=C(CSc1ncnc2c1sc1ccccc12)Nc1ccc(Br)cc1 the results were Arbovirus inh 4.2, PKD1 kinase inh -15.5, CHOP inh 44.3, Wee1 degr inh -1.1, Lmaj promast 59.6* and Rad51 HR inh -5.2.
For Cc1cccc(NC(=S)NN(Cc2ccccc2)c2ccccc2)c1C the results were Arbovirus inh -3.6, PKD1 kinase inh 2.0, CHOP inh 13.5, Wee1 degr inh 0.2, Lmaj promast 56.2* and Rad51 HR inh -5.9.
Screening Cc1ccc(NCC(=O)N/N=C/c2ccc(-c3cccc(C(F)(F)F)c3)o2)cc1 returned Arbovirus inh 13.2, PKD1 kinase inh 5.1, CHOP inh 81.3*, Wee1 degr inh 5.7, Lmaj promast 9.2 and Rad51 HR inh 0.8.
Screening O=C(NC1CC1)C1CCN(C2CCN(C(=O)/C=C/c3ccc(F)cc3)CC2)CC1 returned Arbovirus inh 0.5, PKD1 kinase inh -7.1, CHOP inh 22.2, Wee1 degr inh -0.1 and Lmaj promast 65.5*.
COCCNC(=O)C(c1ccccc1)N(Cc1cccs1)C(=O)Cn1nnc2ccccc21 (stereo unspecified) was read as Arbovirus inh 6.3, PKD1 kinase inh -0.4, CHOP inh 18.1, Wee1 degr inh -1.9, Lmaj promast 10.2 and Rad51 HR inh 1.9.
CCCC(=O)Nc1ccc(Cl)c(NC(=S)NC(=O)c2ccco2)c1 was read as Arbovirus inh -3.8, PKD1 kinase inh -8.0, CHOP inh 4.8, Wee1 degr inh -2.7, Lmaj promast 21.2 and Rad51 HR inh -9.4.
Cc1ccccc1NN=Nc1nc2c([nH]1)c(=O)n(C)c(=O)n2C was read as Arbovirus inh -9.6, PKD1 kinase inh -8.1, CHOP inh 10.2, Wee1 degr inh 12.0*, Lmaj promast -5.0 and Rad51 HR inh -0.9.
CCN(C(=O)Cc1c(C(=O)O)[nH]c2ccccc12)c1ccc(OC)cc1 was read as Arbovirus inh 6.7, PKD1 kinase inh -5.2, CHOP inh -21.1, Wee1 degr inh -3.1, Lmaj promast -4.3 and Rad51 HR inh 0.9.
Screening O=C(Cn1nnc2ccccc21)OCC(=O)c1ccc(F)cc1 returned CHOP inh 2.1, Wee1 degr inh -2.9 and Rad51 HR inh 11.8.
Cc1ccc2nc(-c3ccc(Br)o3)oc(=O)c2c1 was read as Arbovirus inh 37.3*, PKD1 kinase inh 0.2, CHOP inh -11.0, Wee1 degr inh -2.0, Lmaj promast -5.1 and Rad51 HR inh -0.9.
Screening CCC(=O)Nc1ccc(N2CCN(S(C)(=O)=O)CC2)cc1 returned Arbovirus inh 6.6, PKD1 kinase inh 3.9, CHOP inh 4.3, Wee1 degr inh -1.6, Lmaj promast 67.0* and Rad51 HR inh -2.3.
CCC(C)(C)C1CCc2nc3ccccc3c(C(=O)OC(C)C(=O)Nc3c(C)n(C)n(-c4ccccc4)c3=O)c2C1 (stereo unspecified) was read as Arbovirus inh -23.4, PKD1 kinase inh -2.9, CHOP inh 61.9, Wee1 degr inh -0.1 and Lmaj promast 83.7*.
COc1ccc(-c2[nH]c(-c3ccccc3)nc2SCC(=O)Nc2nccs2)cc1 was read as Arbovirus inh -8.7, PKD1 kinase inh 5.7, CHOP inh -0.8, Wee1 degr inh -0.4, Lmaj promast 41.5 and Rad51 HR inh 1.6.
For CC(C)Oc1cccc(C(=O)C2CCCN(Cc3cnc(N4CCOCC4)s3)C2)c1 (stereo unspecified) the results were Arbovirus inh 5.2, PKD1 kinase inh -8.2, CHOP inh -10.6, Wee1 degr inh 2.1, Lmaj promast 28.7 and Rad51 HR inh 0.7.
CC(C)(C)CC(C)(C)NC(=O)Nc1cccc([N+](=O)[O-])c1 was read as Arbovirus inh -6.2, PKD1 kinase inh 0.5, CHOP inh 79.8*, Wee1 degr inh 1.0, Lmaj promast 11.3 and Rad51 HR inh 4.0.
